≈ marks a conversion by molar mass, not a printed value.
Tests used:
Citrobacter koseri = test: Antibacterial activity against Citrobacter koseri; type: functional
Outline: (§1)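 MICs for baseline pathogens isolated from patients with complicated skin and skin-structure infections. Isolates went to a central laboratory for identification and susceptibility testing by CLSI broth dilution in fresh media.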

Serratia marcescens = test: Antibacterial activity against Serratia marcescens; type: functional; outline: as §1
Proteus mirabilis = test: Antibacterial activity against Proteus mirabilis; type: functional; outline: as §1
Streptococcus pyogenes = test: Antibacterial activity against Streptococcus pyogenes; type: functional; outline: as §1
Staphylococcus aureus = test: Antibacterial activity against Staphylococcus aureus; type: functional
Outline: (§2)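 Baseline isolates from cSSSI patients in three pooled tigecycline trials (one phase 2, two phase 3) were identified and susceptibility-tested at a central laboratory. MICs were determined by broth dilution in fresh media following Clinical and Laboratory Standards Institute guidelines.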

Enterococcus faecalis = test: Antibacterial activity against Enterococcus faecalis; type: functional; outline: as §1
Enterococcus faecium = test: Antibacterial activity against Enterococcus faecium; type: functional; outline: as §1
Klebsiella pneumoniae = test: Antibacterial activity against Klebsiella pneumoniae; type: functional; outline: as §2
Streptococcus anginosus = test: Antibacterial activity against Streptococcus anginosus; type: functional; outline: as §1
Acinetobacter baumannii = test: Antibacterial activity against Acinetobacter baumannii; type: functional; outline: as §2
Escherichia coli = test: Antibacterial activity against Escherichia coli; type: functional; outline: as §2
[1] = tested on: Streptococcus constellatus; test: Antibacterial activity against Streptococcus constellatus; type: functional; outline: as §1
[2] = tested on: Acinetobacter calcoaceticus; test: Antibacterial activity against Acinetobacter calcoaceticus; type: functional; outline: as §1
[3] = AUC (24 hrs)/MIC in patient with baseline skin pathogens at 100 mg loading dose followed by 50 mg every 12 hrs; type: ADME, cell-free; details: human, plasma
Outline: (§3)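 Per-patient ratio of model-derived steady-state AUC24 to the MIC of the baseline pathogen. The AUC24 came from population PK analysis of serum LC-MS/MS levels sampled predose and at 1, 3 and 6 h. MICs were set centrally by CLSI broth dilution in fresh media on isolates taken at baseline, with i.v. dosing over 7 to 14 days.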

Citrobacter freundii = test: Antibacterial activity against Citrobacter freundii; type: functional; outline: as §1
[4] = tested on: Streptococcus intermedius; test: Antibacterial activity against Streptococcus intermedius; type: functional; outline: as §1
[5] = tested on: Acinetobacter haemolyticus; test: Antibacterial activity against Acinetobacter haemolyticus; type: functional; outline: as §1
[6] = tested on: Streptococcus dysgalactiae; test: Antibacterial activity against Streptococcus dysgalactiae; type: functional; outline: as §1
Enterobacter cloacae = test: Antibacterial activity against Enterobacter cloacae; type: functional; outline: as §2
[7] = AUC at 24 hrs steady state in patient with complicated skin and skin structure infection at 100 mg loading dose followed by 50 mg every 12 hrs; type: ADME, organism-based; design: dose 100 mg, time < 24 hr; details: human, plasma
Outline: (§4)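 Tigecycline given i.v. for 7 to 14 days. Levels were measured by validated LC-MS/MS (LLOQ 10 ng/ml). Steady-state AUC24 was derived from a population PK model in evaluable patients pooled from three trials.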

[8] = tested on: Streptococcus dysgalactiae subsp. equisimilis; test: Antibacterial activity against Streptococcus equisimilis; type: functional; outline: as §1
[9] = AUC at 24 hrs steady state in patient with complicated skin and skin structure infection at 50 mg loading dose followed by 25 mg every 12 hrs; type: ADME, organism-based; design: time < 24 hr, dose 50 mg; details: human, plasma; outline: as §4
Streptococcus agalactiae = test: Antibacterial activity against Streptococcus agalactiae; type: functional; outline: as §1
Pseudomonas aeruginosa = test: Antibacterial activity against Pseudomonas aeruginosa; type: functional; outline: as §2
[10] = AUC (24 hrs)/MIC in patient with baseline skin pathogens at 50 mg loading dose followed by 25 mg every 12 hrs; type: ADME, cell-free; details: human, plasma; outline: as §3
Klebsiella oxytoca = test: Antibacterial activity against Klebsiella oxytoca; type: functional; outline: as §1

Question: Which MIC (Citrobacter koseri) does the source give for `CN(C)c1cc(NC(=O)CNC(C)(C)C)c(O)c2c1C[C@H]1C[C@H]3[C@H](N(C)C)C(O)=C(C(N)=O)C(=O)[C@@]3(O)C(O)=C1C2=O` [TIGECYCLINE] here?
Answer: 0.5 µg/mL (≈ 0.854 µM)

Question: What about the MIC (Serratia marcescens) of the same compound?
Answer: 1 µg/mL (≈ 1.71 µM)

Question: What about the MIC (Proteus mirabilis) of the same compound?
Answer: 2 µg/mL (≈ 3.41 µM)

Question: And the MIC (Streptococcus pyogenes)?
Answer: 0.06 µg/mL (≈ 0.102 µM)

Question: And the MIC (Staphylococcus aureus)?
Answer: 0.06 µg/mL (≈ 0.102 µM)

Question: And the MIC (Enterococcus faecalis)?
Answer: 0.12 µg/mL (≈ 0.205 µM)

Question: And the MIC (Enterococcus faecium)?
Answer: 0.06 µg/mL (≈ 0.102 µM)

Question: What about the MIC (Klebsiella pneumoniae) of the same compound?
Answer: 0.5 µg/mL (≈ 0.854 µM)

Question: What about the MIC (Streptococcus anginosus) of the same compound?
Answer: 0.06 µg/mL (≈ 0.102 µM)

Question: What about the MIC (Acinetobacter baumannii) of the same compound?
Answer: 0.25 µg/mL (≈ 0.427 µM)

Question: And the MIC (Escherichia coli)?
Answer: 0.25 µg/mL (≈ 0.427 µM)

Question: What about the MIC [1] of the same compound?
Answer: 0.12 µg/mL (≈ 0.205 µM)

Question: And the MIC [2]?
Answer: 0.25 µg/mL (≈ 0.427 µM)

Question: What about the RatioAUC/MIC [3] of the same compound?
Answer: 32.5

Question: And the MIC (Citrobacter freundii)?
Answer: 0.5 µg/mL (≈ 0.854 µM)

Question: What about the MIC [4] of the same compound?
Answer: 0.06 µg/mL (≈ 0.102 µM)

Question: What about the MIC [5] of the same compound?
Answer: 0.5 µg/mL (≈ 0.854 µM)

Question: And the MIC [6]?
Answer: 0.12 µg/mL (≈ 0.205 µM)

Question: What about the MIC (Enterobacter cloacae) of the same compound?
Answer: 1 µg/mL (≈ 1.71 µM)

Question: What about the AUC at 24 h [7] of the same compound?
Answer: 5390 ng·h/mL

Question: And the MIC [8]?
Answer: 0.06 µg/mL (≈ 0.102 µM)

Question: What about the AUC at 24 h [9] of the same compound?
Answer: 2660 ng·h/mL

Question: And the MIC (Streptococcus agalactiae)?
Answer: 0.06 µg/mL (≈ 0.102 µM)

Question: And the MIC (Pseudomonas aeruginosa)?
Answer: 8 µg/mL (≈ 13.7 µM)

Question: What about the RatioAUC/MIC [10] of the same compound?
Answer: 13.3

Question: What about the MIC (Klebsiella oxytoca) of the same compound?
Answer: 0.5 µg/mL (≈ 0.854 µM)
